The text below walks through data of the array DNA melting data of Ke et al. (doi:10.1101/2024.01.08.574731).

The nature of data set [1]: melting temperature; fluorescence melt of hairpins on a sequencing array, two-state fit, raised by 9.35 °C to match UV melts. Particulars: sodium 0.088 M. The method in brief: (§1)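 Library hairpins on a sequenced MiSeq flow cell carried annealed Cy3 and quencher oligos, and their Cy3 fluorescence was imaged in 50 mM Na-HEPES pH 8.0 with 25 mM NaCl, in 2.5 °C steps up to 60 °C. Signals were normalised to Cy3 before quenching and to control constructs. Melting temperature and folding enthalpy were obtained from bootstrapped two-state fits, combined by inverse-variance weighting across four replicates, and the fitted temperatures were then raised by 9.35 °C to match UV melts.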

Data set [2] can be described thus: folding enthalpy; higher = less favourable; fluorescence melt of hairpins on a sequencing array, two-state fit. The settings on record: sodium 0.088 M. In a few lines:
as §1

Consider GACAACGAAAGTTGTGTC ((((((....)))..))), for which the Tm in data set [1] turned out to be 50.6 °C. Moreover, the folding enthalpy in data set [2] was -14.7 kcal/mol.

With GACAACGAAAGTTTCGTC ((((((....)))..))), the Tm in data set [1] was determined as 32.8 °C. Further, the folding enthalpy in data set [2] is -14.1 kcal/mol.

Take GACAACGGAAACGCTGTC ((((.((....)).)))): the Tm in data set [1] amounted to 45.6 °C. In addition, the folding enthalpy in data set [2] is -34.7 kcal/mol.

Consider GACAAGCCGAAAGGCGTC (((..(((....)))))), for which the Tm in data set [1] is 42.3 °C. Besides, the folding enthalpy in data set [2] is -9.16 kcal/mol.

GACAATCCGAAAGGAGTC (((..(((....)))))): the Tm in data set [1] worked out at 32.7 °C. Further, in data set [2], the folding enthalpy was -17.2 kcal/mol.

With GACAATGGAAACATTGCC (.(((((....))))).), the Tm in data set [1] turned out to be 38.2 °C. The folding enthalpy in data set [2] is -18.6 kcal/mol.

With GACAATGGAAACATTGTC (((((((....))))))), in data set [1], the Tm was 57 °C. Moreover, in data set [2], the folding enthalpy was -47.7 kcal/mol.

Take GACAATGGAAACGTTGTC (((((.(....).))))): the Tm in data set [1] came to 46.5 °C. The folding enthalpy in data set [2] is -34.7 kcal/mol.

Take GACACACGAAAGTGGGTC (((.(((....))).))): the Tm in data set [1] stood at 67.6 °C. The folding enthalpy in data set [2] was -37.8 kcal/mol.

Turning to GACACACGAAAGTGGTC (((.(((....)))))), in data set [1], the Tm is 49.7 °C. Further, the folding enthalpy in data set [2] was -20.7 kcal/mol.

For the sequence GACACAGGAAACTATGTC ((((.((....)).)))), the Tm in data set [1] came to 29.9 °C. Besides, in data set [2], the folding enthalpy is -24.5 kcal/mol.

For GACACAGGAAACTGCGTC (((.(((....))).))), the Tm in data set [1] is 45.3 °C. The folding enthalpy in data set [2] is -23.4 kcal/mol.

GACACCCGAAAGGGAGTC (((.(((....))).))): in data set [1], the Tm came out at 57.5 °C. Further, in data set [2], the folding enthalpy is -29.6 kcal/mol.

In the case of GACACCGAAAGGTCAGTC ((((((....)))..))), in data set [1], the Tm came out at 35.9 °C. The folding enthalpy in data set [2] was -12.5 kcal/mol.

GACACCGAAAGGTGGGTC ((((((....)))..))): in data set [1], the Tm was determined as 65.5 °C. For the same sequence, in data set [2], the folding enthalpy was -11.2 kcal/mol.

As to GACACCGAAAGGTTTGTC ((((((....)))..))), the Tm in data set [1] came to 38.3 °C. The folding enthalpy in data set [2] was -15.1 kcal/mol.

With GACACCGCGAAAGCGGTC (((..(((....)))))), the Tm in data set [1] is 35.4 °C. For the same sequence, the folding enthalpy in data set [2] is -6.65 kcal/mol.

Take GACACCGGAAACGACGTC (((..((....))..))): the Tm in data set [1] was 29.4 °C. The folding enthalpy in data set [2] is -21.9 kcal/mol.

Take GACACGACGAAAGTCGTC (((..(((....)))))): the Tm in data set [1] stood at 34.4 °C. The folding enthalpy in data set [2] is -6.1 kcal/mol.

For the sequence GACACGGCGAAAGCCGTC (((..(((....)))))), the Tm in data set [1] came to 32.9 °C. Moreover, the folding enthalpy in data set [2] is -6.25 kcal/mol.

With GACACGGGAAACCGTACC (..((((....))))..), the Tm in data set [1] was 27.9 °C. The folding enthalpy in data set [2] was -8.11 kcal/mol.

As to GACACGGGAAACCGTATC ((.((((....)))).)), the Tm in data set [1] was found to be 35.2 °C. Besides, the folding enthalpy in data set [2] was -14.5 kcal/mol.

On to GACAGAGGAAACTCCGTC (((.(((....))).))), for which the Tm in data set [1] turned out to be 35 °C. Also, in data set [2], the folding enthalpy was -18.3 kcal/mol.

GACAGCGAAAGCTAGGTC ((((((....)))..))): the Tm in data set [1] came out at 39.4 °C. The folding enthalpy in data set [2] is -18.4 kcal/mol.

As to GACAGCGAAAGCTCCGTC ((((((....)))..))), the Tm in data set [1] came out at 34.4 °C. In addition, the folding enthalpy in data set [2] was -9.29 kcal/mol.

As for GACAGCGAAAGCTGGTC ((((((....))).))), the Tm in data set [1] worked out at 55 °C. In data set [2], the folding enthalpy is -11.8 kcal/mol.

As to GACAGCGGAAACACTGTC (((((.(....).))))), in data set [1], the Tm stood at 46.6 °C. For the same sequence, in data set [2], the folding enthalpy is -33.4 kcal/mol.

In the case of GACAGCGGAAACGCCGTC (((.(((....))).))), in data set [1], the Tm was 50.6 °C. Besides, the folding enthalpy in data set [2] was -18.6 kcal/mol.

As for GACAGCGGAAACGTTGTC ((((.((....)).)))), the Tm in data set [1] came to 51.9 °C. For the same sequence, in data set [2], the folding enthalpy was -37.2 kcal/mol.

As to GACAGGCGAAAGCCGTC (((.(((....)))))), in data set [1], the Tm is 64.9 °C. In addition, the folding enthalpy in data set [2] is -11.3 kcal/mol.

Take GACAGGGAAACCTGTC ((((((....)))))): the Tm in data set [1] was determined as 58.9 °C. In addition, the folding enthalpy in data set [2] was -37.8 kcal/mol.

As to GACAGGGGAAACCCTGCC (.(((((....))))).), the Tm in data set [1] was found to be 46.4 °C. The folding enthalpy in data set [2] was -13.8 kcal/mol.

For GACAGTGAAAACTGTC ((((((....)))))), the Tm in data set [1] is 56.4 °C. For the same sequence, the folding enthalpy in data set [2] was -28.6 kcal/mol.

On to GACATACGAAAGTAAGTC (((.(((....))).))), for which the Tm in data set [1] worked out at 42.7 °C. In addition, the folding enthalpy in data set [2] is -29.7 kcal/mol.

For the sequence GACATAGCGAAAGCTGTC (((..(((....)))))), the Tm in data set [1] amounted to 47.1 °C. Besides, the folding enthalpy in data set [2] is -20.5 kcal/mol.

Consider GACATAGGAAACTATGTC (((((((....))))))), for which, in data set [1], the Tm amounted to 53.5 °C. Moreover, the folding enthalpy in data set [2] is -35.6 kcal/mol.
